Screening results as filed in PubChem BioAssay.
KCNQ1 act – potentiators or activators of KCNQ1 channel, primary screen, cell-based, thallium flux, high-throughput; Potassium voltage-gated channel subfamily KQT member 1 (Homo sapiens), P51787; CHO-K1 KCNQ1, thallium flux FluxOR fluorescence; active compounds read high; B-score at 10 µM; 310,000 tested, 0.35% active;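 active means fluorescence ratio B-score, a plate-corrected score, at least three library SD, with initial intensity B-score within 5 SD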
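Assay system: CHO-K1 cells stably expressing KCNQ1. Medium: assay buffer for compound exposure, DMSO matched across wells. Timing: 37 °C overnight plating, 90-min dark dye load, 20-min compound pretreatment. Signal: kinetic FluxOR fluorescence, 10 s baseline plus 110 s post-stimulus.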
KCNK3 block – human KCNK3 channel inhibitors, primary screen, CHO cells, FluxOR thallium flux, B-score | Potassium channel subfamily K member 3 (Homo sapiens), O14649 | 340,000 tested, 0.84% active | B-score at 10 µM | FluxOR fluorescence; active compounds read low;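 active means B-score under library mean minus 4 SD, starting fluorescence ratio at most library mean plus 5 SD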;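 further: more negative B-score means stronger inhibition of thallium flux through KCNK3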
Target sequence (O14649 whole entry, looked up): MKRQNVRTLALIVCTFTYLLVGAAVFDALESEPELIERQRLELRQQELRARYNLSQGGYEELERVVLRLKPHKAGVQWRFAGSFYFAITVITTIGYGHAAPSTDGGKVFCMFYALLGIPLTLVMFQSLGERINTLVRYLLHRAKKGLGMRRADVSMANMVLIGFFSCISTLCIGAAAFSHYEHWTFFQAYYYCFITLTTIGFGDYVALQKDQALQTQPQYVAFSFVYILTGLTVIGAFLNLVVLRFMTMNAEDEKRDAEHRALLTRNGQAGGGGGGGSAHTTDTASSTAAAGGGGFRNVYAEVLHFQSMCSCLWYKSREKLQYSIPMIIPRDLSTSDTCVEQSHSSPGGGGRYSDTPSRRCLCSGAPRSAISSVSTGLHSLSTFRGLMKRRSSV
KCC2 mod – KCC2 cotransporter modulators, thallium flux, primary screen, cell-based, HEK293 KCC2, FluoZin-2 fluorescence, MLSMR. B-score of Tl+ flux slope (higher = more flux/activation; lower = inhibition) at 10 µM. Solute carrier family 12 member 5 (Homo sapiens), Q9H2X9. AID 1456, 2008. KCC2 cells, thallium flux FluoZin-2 fluorescence. 190,000 tested, 2.2% active;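 active means thallium flux slope and its plate-corrected score both differing from the plate sample mean at a set confidence after two filtering rounds, in either direction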;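 further: slope of fluorescence scaled to starting intensity during 10 to 20 s after thallium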
KCNK9 inh – KCNK9 potassium channel inhibitors, primary screen, HEK293 cells, thallium flux; FluxOR thallium flux fluorescence; active compounds read low; 310,000 tested, 1.2% active; Potassium channel subfamily K member 9 (Homo sapiens), Q9NPC2; B-score at 10 µM;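 active means ratio B-score over 3 SD below the library mean, with starting fluorescence within 5 SD of its mean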;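 further: negative B-score means less thallium flux so channel inhibition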
Target sequence (Q9NPC2 whole entry, looked up): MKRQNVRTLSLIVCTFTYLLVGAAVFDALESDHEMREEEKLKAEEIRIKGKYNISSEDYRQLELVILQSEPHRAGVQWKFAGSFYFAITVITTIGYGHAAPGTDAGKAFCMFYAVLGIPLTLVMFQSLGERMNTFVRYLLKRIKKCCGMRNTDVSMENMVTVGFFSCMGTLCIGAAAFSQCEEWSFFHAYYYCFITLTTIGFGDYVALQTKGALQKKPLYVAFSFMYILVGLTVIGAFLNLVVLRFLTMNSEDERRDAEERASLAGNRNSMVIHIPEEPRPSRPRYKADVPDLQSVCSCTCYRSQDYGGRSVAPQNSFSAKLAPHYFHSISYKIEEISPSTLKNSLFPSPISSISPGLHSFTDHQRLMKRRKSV
KCNQ1 inh – inhibitors of human KCNQ1 channel, primary screen, cell-based, thallium flux, high-throughput; 310,000 tested, 1.3% active; CHO-K1 KCNQ1, FluxOR thallium flux fluorescence; active compounds read high; B-score at 10 µM; Potassium voltage-gated channel subfamily KQT member 1 (Homo sapiens), P51787;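 active means compounds whose thallium flux B-score, printed positive for inhibition, exceeds three library SD while starting fluorescence stays within three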;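 further: channel opened by potassium depolarization with thallium stimulus after 20 min compound exposure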
hERG protect – hERG rescue from dofetilide block, primary screen, cell-based, CHO-hERG, FluxOR thallium flux, dofetilide IC70; Voltage-gated inwardly rectifying potassium channel KCNH2 (Homo sapiens), Q12809; dofetilide IC70 present; activation (rescue from dofetilide block), less the hit threshold, % at 10 µM; 310,000 tested, 0.51% active;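 active means activation above the mean of controls blocked by dofetilide plus 5 SD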;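 further: thallium influx through hERG after potassium depolarization seen as dye fluorescence rise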
KCC2 sec1 – KCC2 modulators in sodium-free buffer, confirmation, cell-based, HEK293 KCC2, thallium flux, secondary assay; shares compounds with KCC2 mod; FluoZin2 fluorescence; active compounds read high; normalised thallium flux (F/F0 slope) at 10 µM; 3,700 tested, 15% active; AID 1713, 2009;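 active means thallium flux slope above the same plate's solvent-only control mean plus 3 SD; inconclusive means the two replicate wells disagree; inactive means no significant difference from solvent-only control wells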
KCC2 bumet counter – thallium flux persisting under bumetanide in KCC2 cells, confirmation, counter-screen for KCC2 modulator project, cell-based, HEK293 KCC2, FluoZin2, secondary assay 3. AID 1714, 2009. HEK293-KCC2 + bumetanide/ouabain; active compounds read high. normalized thallium flux at 10 µM. 3,700 tested, 49% active. shares compounds with KCC2 mod;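 active means thallium entry rate above the same plate's blocked-transporter control wells by more than 3 SD; inconclusive means the two repeat wells disagree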;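 further: raw slope of fluorescence over initial fluorescence between 10 and 20 s after thallium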
KCC2 secondary2 – KCC2 modulators without ouabain present, confirmation, cell-based, HEK293 KCC2, thallium flux, FluoZin2, secondary assay 2; normalized thallium flux at 10 µM; thallium flux FluoZin2 fluorescence; actives lie on both sides; F/F0 rise rate, 10–20 s post-thallium; 3,700 tested, 23% active; AID 1715, 2009; shares compounds with KCC2 mod;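 active means thallium flux slope more than 3 SD above or below the plate's solvent-only control mean, mostly below; inconclusive means the two repeat wells disagreed; inactive means no significant shift from solvent-only controls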;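 further: raw slope with 0.1% DMSO as baseline and bumetanide as block control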
HEK293 Tl flux – thallium flux modulation in parental HEK cells, confirmation, counter-screen for KCC2 modulator project, cell-based, counterscreen 1. HEK293 parental cells, thallium flux FluoZin2, ouabain; baseline-ratio fluorescence slope, 10–20 s after thallium. shares compounds with KCC2 mod. 3,700 tested, 46% active. thallium flux rate (normalised fluorescence) at 10 µM;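 active means thallium flux rate significantly above the same plate's solvent-only control wells, beyond their mean plus 3 SD; inconclusive means the two replicate wells gave conflicting results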
KCC2 retest ouab – KCC2 inhibitors and activators, ouabain retest, confirmation, HEK-KCC2 cells | shares compounds with KCC2 mod | raw Tl+ flux slope (below DMSO = inhibition, above = activation) at 10 µM | HEK293-KCC2, thallium flux FluoZin2 fluorescence; bidirectional: low = inhibitor, high = activator | AID 1717, 2009 | 3,700 tested, 48% active;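 active means thallium flux slope beyond 3 SD from same-plate DMSO control mean in most replicates, usually higher, sometimes lower; inconclusive means repeat tests gave conflicting results; inactive means no significant difference from controls in most replicates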;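 further: slope of initial-normalized fluorescence between seconds 10 and 20 after thallium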
HEK counter2 – native HEK Tl+ uptake effects, second counter-screen – HEK cells, counterscreen 2, counter-screen for KCC2 modulator project, confirmation; HEK293 parental, thallium flux FluoZin-2 fluorescence slope; AID 1718, 2009; thallium flux slope at 10 µM; shares compounds with KCC2 mod; 3,700 tested, 33% active;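 active means thallium flux slope above the same plate's solvent-control mean plus 3 SD in both duplicate wells; inconclusive means duplicate wells that disagreed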;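 further: run without ouabain in cells lacking the KCC2 cotransporter; slope of fluorescence scaled to its starting value between 10 and 20 s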
* marks the source's active call; other numbers are inactive results; i = inactive; ? = inconclusive; . = no result given. In the library only some 4.1% were active in any assay of this set; here they are far more common.

SMILES	KCNQ1 act	KCNK3 block	KCC2 mod	KCNK9 inh	KCNQ1 inh	hERG protect	KCC2 sec1	KCC2 bumet counter	KCC2 secondary2	HEK293 Tl flux	KCC2 retest ouab	HEK counter2
CCN1C[C@@H]2[C@@H]3C(=O)N(C)C(=O)[C@@H]3[C@](C)(C1=O)N2C(=O)c1ccc(Cl)c(Cl)c1	.	i	.	.	.	.	.	.	.	.	.	.
C[C@H](CO)N1C[C@H](C)[C@@H](CN(C)S(=O)(=O)c2cccs2)Oc2ccc(NS(=O)(=O)c3ccccc3)cc2C1=O	.	i	.	.	.	.	.	.	.	.	.	.
Fc1ccc(Nc2ncnc3sc4c(c23)CCC4)cc1	i	i	.	i	i	-5.5	.	.	.	.	.	.
O=C(Nc1ccccc1Cl)OC1CCCCC1	i	i	.	i	i	-6.4	.	.	.	.	.	.
Oc1ccc(Br)cc1/C=N/NC(=S)NCCc1ccccc1	i	i	.	i	i	-12.7	.	.	.	.	.	.
Cc1nc(N2CCN(c3ccccn3)CC2)c2c(C)c(C(=O)Nc3ccccc3F)sc2n1	i	i	-0.613	i	i	-14.5	.	.	.	.	.	.
Cc1ccc(OC/C(O)=C(\C#N)c2nc3ccccc3s2)cc1	i	i	-4.32*	i	i	-9.3	0.0146	0.00675*	0.0222*	?	0.0119*	0.0106
Cc1ccc(/C=N/n2c(-c3cccc(Cl)c3)n[nH]c2=S)o1	i	i	45.1*	i	i	-4.3	0.00656	0.046*	0.0324	0.0294*	0.0401*	0.0205*
O=C(O)CCS(=O)(=O)c1cccc2cccnc12	i	i	.	i	i	-3.4	.	.	.	.	.	.
Cc1ccc(NC(=O)C2CCN(S(=O)(=O)c3ccc4c(c3)NC(=O)C(C)S4)CC2)c(Cl)c1 (stereo not drawn)	i	i	.	i	i	-6.4	.	.	.	.	.	.
C/C(=N\Nc1ccc(C(=O)O)cc1)c1ccc(S(=O)(=O)NCc2ccco2)cc1	i	i	4.53*	i	i	-8.9	0.00872	0.00684	0.032	0.00718	0.0209	0.0103*
O=C(CSc1nnc(CNc2ccccc2)o1)N1CCCc2ccccc21	i	i	-4.92*	i	i	-7.0	0.0159	0.00456	0.024*	0.0073	0.0139	0.00958
CC(=NNC(=O)c1ccncc1)c1cccc(Cl)c1	.	i	.	.	.	.	.	.	.	.	.	.
CCN(CC)CCN1C(=O)C(=O)/C(=C(/O)c2ccc(OC)cc2)C1c1ccco1 (stereo not drawn)	i	i	8.68*	i	i	-6.5	0.00608	0.00574*	0.0307	?	0.0202	?
O=C(c1ccco1)N1CCN(c2ncnc3scc(-c4cccs4)c23)CC1	i	i	-0.013	i	i	-11.1	.	.	.	.	.	.
CN(C)c1ccc(C(CNC(=O)c2ccco2)N2CCCC2)cc1 (stereo not drawn)	i	i	.	i	i	-2.1	.	.	.	.	.	.
COc1ccc(CN(C(=O)c2ccc(-c3ccccc3)[nH]2)C(C(=O)NCC2CCCO2)c2ccc(C)o2)cc1 (stereo not drawn)	i	i	.	i	i	-17.2	0.00604	0.00523	0.0254*	0.00753	?	0.00988
C/C=C(/C(=C/C)c1ccc(O)cc1)c1ccc(O)cc1	i	i	-1.16	i	i	-0.6	.	.	.	.	.	.
COc1ccc(CN(C)C(=O)c2cccc(Oc3ccccc3)c2)c(OC)c1OC	i	i	.	i	i	-11.3	.	.	.	.	.	.
Oc1ccc(N=Nc2ccc3c(c2)OCO3)c2ccccc12	9*	.	9.01*	i	i	-4.0	0.0155	0.0107*	0.028	0.0115*	0.0202*	0.012
c1ccc(N2CCN(c3ccccc3)C2c2cccs2)cc1	i	i	-5.46*	i	i	-22.2	0.0091	0.00517	0.029	0.00756	0.0219	0.0106
Cc1ccnc(NCc2ccc(Br)cc2)c1	i	i	.	i	i	-3.3	.	.	.	.	.	.
C/C(=N\NC(=O)c1ccc(Br)o1)c1cc2c(cc1NC(=O)CCC(=O)O)OCO2	i	i	.	i	i	-5.3	.	.	.	.	.	.
CCCCN(CC)CCCNC(=O)c1ccc(CS(=O)(=O)c2ccccc2C)o1	i	i	.	i	i	-5.5	.	.	.	.	.	.
O=C(NC(=O)c1ccncc1)NC(c1ccccc1)c1ccccc1	i	i	-4.81*	i	i	-1.5	0.00761	0.00703	0.0295	?	0.0198	0.00974
COc1ccc(S(=O)(=O)NCCSCc2ccco2)cc1OC	i	i	0.0816	i	i	-6.2	.	.	.	.	.	.
